13 compounds from ChEMBL document CHEMBL2150931, “Design, synthesis, and biological activity of a novel series of human sirtuin-2-selective inhibitors” (J Med Chem, 2012) can be followed below.

Assay [1] deals with T1, NAD-dependent protein deacetylase sirtuin-1 (Homo sapiens, UniProt Q96EB6).
T1 sequence (Q96EB6 whole entry): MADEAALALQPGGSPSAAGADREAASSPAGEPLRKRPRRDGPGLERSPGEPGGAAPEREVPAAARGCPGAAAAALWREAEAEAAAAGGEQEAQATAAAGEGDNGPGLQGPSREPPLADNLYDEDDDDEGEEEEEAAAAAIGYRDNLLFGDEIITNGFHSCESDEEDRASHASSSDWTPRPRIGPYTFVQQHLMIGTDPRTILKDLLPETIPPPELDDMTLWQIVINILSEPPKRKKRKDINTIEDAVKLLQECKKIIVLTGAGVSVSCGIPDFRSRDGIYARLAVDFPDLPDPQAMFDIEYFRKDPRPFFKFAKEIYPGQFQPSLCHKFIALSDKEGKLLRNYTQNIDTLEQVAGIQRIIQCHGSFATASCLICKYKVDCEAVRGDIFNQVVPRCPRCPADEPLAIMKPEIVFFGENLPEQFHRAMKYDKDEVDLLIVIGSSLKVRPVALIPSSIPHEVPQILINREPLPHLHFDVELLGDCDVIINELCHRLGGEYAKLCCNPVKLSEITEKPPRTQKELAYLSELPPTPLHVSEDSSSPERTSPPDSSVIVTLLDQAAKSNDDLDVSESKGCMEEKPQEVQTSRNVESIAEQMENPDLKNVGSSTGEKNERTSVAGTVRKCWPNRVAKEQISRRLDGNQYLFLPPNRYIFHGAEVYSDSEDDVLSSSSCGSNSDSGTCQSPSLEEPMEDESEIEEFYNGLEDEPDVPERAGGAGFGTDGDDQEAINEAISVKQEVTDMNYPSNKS
Put plainly: Inhibition of human recombinant SIRT1 using Fluor de Lys-SIRT as substrate incubated for 60 mins prior to substrate addition measured after 60 mins by fluorimetric analysis. In short, it runs like this:
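Human recombinant SIRT1 run the same way: 60 min at 37 °C with 1 mM NAD⁺ and serial compound dilutions, then 25 μM Fluor de Lys-SIRT substrate for 60 min. Stopped with nicotinamide-containing Developer II and read 45 min later at ex 360/em 460 nm. IC₅₀ from logit regression of % inhibition vs control; means of ≥3 experiments.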

The target of assay [2] is T2, NAD-dependent protein deacetylase sirtuin-2 (Homo sapiens) (UniProt Q8IXJ6).
T2 sequence (whole entry): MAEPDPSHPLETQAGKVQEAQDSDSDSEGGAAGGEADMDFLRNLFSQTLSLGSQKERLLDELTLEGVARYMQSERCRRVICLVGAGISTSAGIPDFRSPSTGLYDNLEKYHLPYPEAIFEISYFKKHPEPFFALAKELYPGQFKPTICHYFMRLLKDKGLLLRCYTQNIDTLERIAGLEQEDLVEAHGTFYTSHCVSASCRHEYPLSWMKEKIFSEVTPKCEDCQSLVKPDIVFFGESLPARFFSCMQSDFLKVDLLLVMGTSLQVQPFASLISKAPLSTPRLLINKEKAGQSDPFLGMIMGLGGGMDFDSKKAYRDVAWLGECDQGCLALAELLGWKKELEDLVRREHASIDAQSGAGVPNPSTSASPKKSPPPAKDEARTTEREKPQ
To be noted: HCT-116, 10 uM.

The target of assay [3] is T3, NAD-dependent protein deacetylase sirtuin-3, mitochondrial (Homo sapiens, UniProt Q9NTG7).
T3 sequence (Q9NTG7 whole entry): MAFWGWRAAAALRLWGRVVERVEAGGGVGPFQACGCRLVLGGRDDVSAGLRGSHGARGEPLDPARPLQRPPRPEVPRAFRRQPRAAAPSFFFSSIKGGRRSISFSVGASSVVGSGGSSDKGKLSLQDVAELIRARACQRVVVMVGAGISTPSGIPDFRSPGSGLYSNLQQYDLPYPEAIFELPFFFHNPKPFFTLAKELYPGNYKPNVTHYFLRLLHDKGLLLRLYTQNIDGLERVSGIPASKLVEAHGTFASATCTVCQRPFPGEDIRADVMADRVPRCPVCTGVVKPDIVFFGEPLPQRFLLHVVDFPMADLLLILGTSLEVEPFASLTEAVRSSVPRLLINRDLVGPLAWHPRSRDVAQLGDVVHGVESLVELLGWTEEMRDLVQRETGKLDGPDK
The assay can be described thus: Inhibition of human recombinant SIRT3 using Fluor de Lys-SIRT as substrate incubated for 60 mins prior to substrate addition measured after 60 mins by fluorimetric analysis.

Assay [4] has as its target T4, NAD-dependent protein deacetylase sirtuin-2 (Homo sapiens, UniProt Q8IXJ6).
T4 sequence (Q8IXJ6 whole entry): T2 sequence (whole entry)
The assay can be described thus: Inhibition of human recombinant SIRT2 using Fluor de Lys-SIRT as substrate incubated for 60 mins prior to substrate addition measured after 60 mins by fluorimetric analysis. In short, it runs like this:
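Human recombinant SIRT2 preincubated with 1 mM NAD⁺ and serial compound dilutions for 60 min at 37 °C, then 25 μM Fluor de Lys-SIRT substrate added. Reaction stopped at 60 min with Developer II containing nicotinamide. Fluorescence read 45 min later at ex 360/em 460 nm. % inhibition taken against control wells. IC₅₀ obtained by regression of log[Inh] vs logit % inhibition; means of ≥3 experiments.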

Assay [5] has as its target T5, NAD-dependent protein deacetylase sirtuin-1 (Homo sapiens) (UniProt Q96EB6).
T5 sequence (whole entry): T1 sequence (Q96EB6 whole entry)
To be noted: HCT-116, 10 uM.

The target in assay [6] is T5, NAD-dependent protein deacetylase sirtuin-1 (Homo sapiens). Put plainly: Inhibition of human recombinant SIRT1 using Fluor de Lys-SIRT as substrate at 100 uM incubated for 60 mins prior to substrate addition measured after 60 mins by fluorimetric analysis. In short, it runs like this:
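Single-point SIRT1 test at 100 μM compound. Human recombinant enzyme with 1 mM NAD⁺ at 37 °C for 60 min, then 25 μM Fluor de Lys-SIRT substrate for 60 min. Stopped with nicotinamide developer; fluorescence read at 360/460 nm after 45 min. Inhibition expressed as % relative to uninhibited control wells.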

Structures are written as SMILES. Calls of active or inactive are those of the source. The rule behind the calls is not given here.

A word on the IC50: it is the concentration that inhibits the measured activity by half. The term inhibition denotes the change of the read-out against control, counted positive when it falls. On to `N#C/C(=C\c1ccc(-c2cc(Cl)ccc2Cl)o1)C(=O)Nc1cccc2ncccc12`, for which the IC50 in assay [1] was 30 µM. Moreover, the inhibition result in assay [2] was “Active”.
As to `NC(=O)c1ccccc1Nc1cccc(OCCc2cccc(F)c2)c1`, the IC50 in assay [1] is over 100 µM; in assay [3], over 300 µM; in assay [4], 0.57 µM.
As for `NC(=O)C1CCCc2c1[nH]c1ccc(Cl)cc21` (configuration not stated), in assay [5], the inhibition entry is “Active”.
As to `CN(C(=O)c1cccc(Nc2ccccc2C(N)=O)c1)c1ccccc1`, the IC50 in assay [1] and in assay [4] was over 100 µM in each case.
Take `CC(C)C(=O)Nc1ccc(Nc2ccccc2C(N)=O)cc1`: the half-inhibitory concentration (IC50) in assay [1] and in assay [4] was over 100 µM throughout.
`NC(=O)c1ccccc1Nc1cccc(OCCc2ccccc2C(F)(F)F)c1`: the figures for the IC50 in assay [1] and in assay [4] were over 100 µM and 3.1 µM, respectively.
Taken in the same sequence, the figures for `CN(C(=O)c1ccccc1)c1ccc(Nc2ccccc2C(N)=O)cc1` were over 100 µM and over 300 µM.
Consider `NC(=O)c1ccccc1Nc1ccc(OCc2ccccc2)cc1`, for which the IC50 in assay [1] is over 100 µM; in assay [4], 33 µM. Further, in assay [6], the inhibition is 13%.
Turning to `NC(=O)c1ccccc1Nc1ccc(-c2ccccc2)cc1`, the IC50 in assay [1] and in assay [4] was over 100 µM each time.
On to `NC(=O)c1ccccc1Nc1cccc(C(=O)Nc2ccccc2)c1`, for which the half-inhibitory concentration (IC50) was over 100 µM in assay [1] and 83 µM in assay [4].
Turning to `NC(=O)c1ccccc1Nc1ccc(NC(=O)c2ccccc2)cc1`, the results for the IC50 in assay [1] and in assay [4] were over 100 µM and 17 µM, respectively.
Taken in the same sequence, the figures for `CN(C(=O)Cc1ccccc1)c1cccc(Nc2ccccc2C(N)=O)c1` were over 100 µM and over 100 µM.
With `Cc1cccc(CCOc2cccc(Nc3ccccc3C(N)=O)c2)c1`, the IC50 in assay [1] is over 100 µM; in assay [4] it was 1.8 µM.
